Results reported in ChEMBL document CHEMBL4368909, “Identification of Dihydrofuro[3,4- d]pyrimidine Derivatives as Novel HIV-1 Non-Nucleoside Reverse Transcriptase Inhibitors with Promising Antiviral Activities and Desirable Physicochemical Properties” (J Med Chem, 2019).
≈ marks a conversion by molar mass, not a printed value.

Columns and labels:
[1] = test system: Human immunodeficiency virus 1; experiment: Resistance factor, ratio of EC50 for HIV1 harboring reverse transcriptase Y181C mutant to EC50 for wild type HIV1; assay type: functional
Summary of the method: (§1)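 The resistance factor is the EC50 against the mutant strain divided by the EC50 against wild-type HIV-1. Both were measured in MT-4 cells by MTT read-out of protection from virus-induced cytopathicity.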

[2] = molecular target: Human immunodeficiency virus type 1 reverse transcriptase (Human immunodeficiency virus 1, UniProt Q72547); experiment: Inhibition of recombinant HIV1 reverse transcriptase using (DIG)-dUTP and biotin-labeled dNTPs as substrate after 1 hr by ELISA
[3] = Tmax in Wistar rat at 2 mg/kg, iv by LC-MS/MS analysis; assay type: ADME, organism-based; settings: in vivo
Summary of the method: (§2)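 Male/unspecified Wistar rats given one dose, 2 mg/kg intravenously or 20 mg/kg orally; plasma concentration–time profiles followed; PK parameters reported as mean ± SD, n = 5.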

[4] = Half life in Wistar rat at 2 mg/kg, iv by LC-MS/MS analysis; assay type: ADME, organism-based; settings: in vivo; summary of the method: as §2
[5] = test system: MT4; experiment: Cytotoxicity against human MT4 cells after 5 days by MTT assay; assay type: cell-based; settings: mt4, 120 h
[6] = Clearance in Wistar rat at 2 mg/kg, iv by LC-MS/MS analysis; assay type: ADME, organism-based; settings: in vivo; summary of the method: as §2
[7] = test system: Human immunodeficiency virus 1; experiment: Resistance factor, ratio of EC50 for HIV1 harboring reverse transcriptase K103N mutant to EC50 for wild type HIV1; assay type: functional; summary of the method: as §1
[8] = Half life in Wistar rat at 20 mg/kg, po by LC-MS/MS analysis; assay type: ADME, organism-based; settings: in vivo; summary of the method: as §2
[9] = Aqueous solubility of the compound in FASSIF by HPLC analysis; assay type: physicochemical; settings: simulated gi fluid
Summary of the method: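 Solubility read by HPLC in fasted state simulated intestinal fluid (FaSSIF).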

[10] = Sub-acute toxicity in Kunming mouse assessed as effect on kidneys at 50 mg/kg/day, po administered for 2 weeks by hematoxylin and eosin staining-based assay; assay type: organism-based; settings: in vivo, 336 h
Summary of the method: (§3)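 Mice were dosed orally at 50 mg/kg/day for 2 weeks and observed for behavioural abnormalities during treatment. Organs were then examined by hematoxylin–eosin staining.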

[11] = test system: Human immunodeficiency virus 1; experiment: Antiviral activity against HIV1 harboring reverse transcriptase E138K mutant infected in human MT4 cells assessed as reduction in virus-induced cytopathic effect after 5 days by MTT assay; assay type: functional, organism-based; settings: Human immunodeficiency virus 1, MT4, 120 h
[12] = Cmax in Wistar rat at 20 mg/kg, po by LC-MS/MS analysis; assay type: ADME, organism-based; set-up: dose 20 mg/kg, route oral; settings: in vivo; summary of the method: as §2
[13] = test system: Human immunodeficiency virus 2; experiment: Antiviral activity against HIV2 ROD infected in human MT4 cells assessed as reduction in virus-induced cytopathic effect after 5 days by MTT assay; settings: Human immunodeficiency virus 2, ISOLATE ROD, MT4, 120 h
[14] = Protein binding in human plasma assessed as recovery rate at 2 uM after 5 hrs by LC/MS analysis; assay type: ADME, cell-free
[15] = test system: Human immunodeficiency virus 1; experiment: Resistance factor, ratio of EC50 for HIV1 harboring reverse transcriptase E138K mutant to EC50 for wild type HIV1; assay type: functional; summary of the method: as §1
[16] = test system: Human immunodeficiency virus 1; experiment: Antiviral activity against HIV1 harboring reverse transcriptase L100I mutant infected in human MT4 cells assessed as reduction in virus-induced cytopathic effect after 5 days by MTT assay; assay type: functional, organism-based; settings: Human immunodeficiency virus 1, MT4, 120 h
[17] = test system: Human immunodeficiency virus 1; experiment: Antiviral activity against HIV1 RES056 infected in human MT4 cells assessed as reduction in virus-induced cytopathic effect after 5 days by MTT assay; assay type: functional, organism-based; settings: Human immunodeficiency virus 1, RES056, MT4, 120 h
[18] = Tmax in Wistar rat at 20 mg/kg, po by LC-MS/MS analysis; assay type: ADME, organism-based; settings: in vivo; summary of the method: as §2
[19] = test system: Human immunodeficiency virus 1; experiment: Antiviral activity against HIV1 harboring reverse transcriptase F227L/V106A double mutant infected in human MT4 cells assessed as reduction in virus-induced cytopathic effect after 5 days by MTT assay; assay type: functional, organism-based; settings: Human immunodeficiency virus 1, MT4, 120 h
[20] = test system: Human immunodeficiency virus 1; experiment: Resistance factor, ratio of EC50 for HIV1 harboring reverse transcriptase F227L/V106A double mutant to EC50 for wild type HIV1; assay type: functional; summary of the method: as §1
[21] = Aqueous solubility of the compound at pH at 7.4 by HPLC analysis; assay type: physicochemical; settings: buffer, pH 7.4
Summary of the method: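 Aqueous solubility read by HPLC in buffer at pH 2.0, 7.0 or 7.4.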

[22] = Cmax in Wistar rat at 2 mg/kg, iv by LC-MS/MS analysis; assay type: ADME, organism-based; set-up: dose 2 mg/kg, route intravenous; settings: in vivo; summary of the method: as §2
[23] = test system: Human immunodeficiency virus 1; experiment: Antiviral activity against HIV1 harboring reverse transcriptase K103N mutant infected in human MT4 cells assessed as reduction in virus-induced cytopathic effect after 5 days by MTT assay; assay type: functional, organism-based; settings: Human immunodeficiency virus 1, MT4, 120 h
[24] = Sub-acute toxicity in Kunming mouse assessed as effect on lungs at 50 mg/kg/day, po administered for 2 weeks by hematoxylin and eosin staining-based assay; assay type: organism-based; settings: in vivo, 336 h; summary of the method: as §3
[25] = Protein binding in human plasma at 2 uM after 5 hrs by LC/MS analysis; assay type: ADME, cell-free; settings: read-out: PPB (converted)
[26] = test system: Human immunodeficiency virus 1; experiment: Resistance factor, ratio of EC50 for HIV1 harboring reverse transcriptase L100I mutant to EC50 for wild type HIV1; assay type: functional; summary of the method: as §1
[27] = Sub-acute toxicity in Kunming mouse assessed as behavior abnormalities at 50 mg/kg/day, po administered for 2 weeks by hematoxylin and eosin staining-based assay; assay type: organism-based; settings: in vivo, 336 h; summary of the method: as §3
[28] = molecular target: Cytochrome P450 2C19 (Homo sapiens, UniProt P33261); experiment: Inhibition of CYP2C19 in human liver microsomes using S-mephenytoin as substrate after 10 mins in presence of NADPH; assay type: ADME
[29] = molecular target: Cytochrome P450 2D6 (Homo sapiens, UniProt P10635); experiment: Inhibition of CYP2D6 in human liver microsomes using dextromethorphan as substrate after 10 mins in presence of NADPH; assay type: ADME
[30] = test system: Human immunodeficiency virus 1; experiment: Antiviral activity against wild type HIV1 3B infected in human MT4 cells assessed as reduction in virus-induced cytopathic effect after 5 days by MTT assay; assay type: functional, organism-based; settings: Human immunodeficiency virus 1, 3B, MT4, 120 h
[31] = test system: Human immunodeficiency virus 1; experiment: Antiviral activity against HIV1 harboring reverse transcriptase Y181C mutant infected in human MT4 cells assessed as reduction in virus-induced cytopathic effect after 5 days by MTT assay; assay type: functional, organism-based; settings: Human immunodeficiency virus 1, MT4, 120 h
[32] = Protein binding in rat plasma at 2 uM after 5 hrs by LC/MS analysis; assay type: ADME, cell-free; settings: read-out: PPB (converted)
[33] = molecular target: Voltage-gated inwardly rectifying potassium channel KCNH2 (Homo sapiens, UniProt Q12809); experiment: Inhibition of human ERG expressed in HEK293 cells at -80 mV holding potential by manual patch clamp assay
[34] = Acute toxicity in Kunming mouse assessed as behavior abnormalities at 800 mg/kg, po measured after 2 weeks; assay type: organism-based; settings: in vivo, 336 h
Summary of the method: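 Kunming mice received a single intragastric dose of 800 mg/kg. Deaths and behaviour were observed over 2 weeks and compared with a control group.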

[35] = Sub-acute toxicity in Kunming mouse assessed as effect on spleen at 50 mg/kg/day, po administered for 2 weeks by hematoxylin and eosin staining-based assay; assay type: organism-based; settings: in vivo, 336 h; summary of the method: as §3
[36] = AUC (0 to infinity) in Wistar rat at 2 mg/kg, iv by LC-MS/MS analysis; assay type: ADME, organism-based; set-up: dose 2 mg/kg, time infinity, route intravenous; settings: in vivo; summary of the method: as §2
[37] = test system: Human immunodeficiency virus 1; experiment: Antiviral activity against HIV1 harboring reverse transcriptase Y188L mutant infected in human MT4 cells assessed as reduction in virus-induced cytopathic effect after 5 days by MTT assay; assay type: functional, organism-based; settings: Human immunodeficiency virus 1, MT4, 120 h
[38] = AUC (0 to infinity) in Wistar rat at 20 mg/kg, po by LC-MS/MS analysis; assay type: ADME, organism-based; set-up: dose 20 mg/kg, route oral, time infinity; settings: in vivo; summary of the method: as §2

Voltage-gated inwardly rectifying potassium channel KCNH2, sequence (Q12809 whole entry): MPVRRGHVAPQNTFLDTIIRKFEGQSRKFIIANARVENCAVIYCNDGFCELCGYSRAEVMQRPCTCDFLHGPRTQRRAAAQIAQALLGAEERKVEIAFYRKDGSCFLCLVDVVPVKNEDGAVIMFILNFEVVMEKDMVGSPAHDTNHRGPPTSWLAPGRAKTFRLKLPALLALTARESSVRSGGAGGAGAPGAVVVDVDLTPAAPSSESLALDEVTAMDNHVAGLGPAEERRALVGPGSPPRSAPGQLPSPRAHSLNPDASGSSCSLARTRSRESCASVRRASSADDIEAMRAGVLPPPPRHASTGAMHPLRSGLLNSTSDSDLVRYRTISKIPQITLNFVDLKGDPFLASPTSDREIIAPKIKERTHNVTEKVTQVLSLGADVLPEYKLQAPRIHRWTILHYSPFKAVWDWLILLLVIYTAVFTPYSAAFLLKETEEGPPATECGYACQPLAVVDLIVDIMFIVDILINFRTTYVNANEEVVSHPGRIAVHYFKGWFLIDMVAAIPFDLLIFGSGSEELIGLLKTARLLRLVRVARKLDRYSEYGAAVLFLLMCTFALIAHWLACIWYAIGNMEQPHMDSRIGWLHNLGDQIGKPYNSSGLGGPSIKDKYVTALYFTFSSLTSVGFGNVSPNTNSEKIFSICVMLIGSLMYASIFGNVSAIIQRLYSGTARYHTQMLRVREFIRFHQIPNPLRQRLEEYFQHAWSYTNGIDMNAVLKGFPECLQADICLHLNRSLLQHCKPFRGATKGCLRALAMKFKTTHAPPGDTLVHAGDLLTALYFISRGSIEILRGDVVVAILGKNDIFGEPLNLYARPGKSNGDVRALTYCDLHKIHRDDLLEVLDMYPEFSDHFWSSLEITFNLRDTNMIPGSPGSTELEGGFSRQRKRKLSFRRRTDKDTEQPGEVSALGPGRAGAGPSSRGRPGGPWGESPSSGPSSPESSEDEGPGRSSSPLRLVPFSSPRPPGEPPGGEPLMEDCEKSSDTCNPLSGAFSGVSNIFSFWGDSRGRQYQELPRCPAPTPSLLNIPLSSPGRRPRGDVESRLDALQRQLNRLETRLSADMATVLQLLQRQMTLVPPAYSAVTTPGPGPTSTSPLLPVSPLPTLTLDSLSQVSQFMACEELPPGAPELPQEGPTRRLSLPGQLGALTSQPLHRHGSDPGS
Cytochrome P450 2D6, sequence (P10635 whole entry): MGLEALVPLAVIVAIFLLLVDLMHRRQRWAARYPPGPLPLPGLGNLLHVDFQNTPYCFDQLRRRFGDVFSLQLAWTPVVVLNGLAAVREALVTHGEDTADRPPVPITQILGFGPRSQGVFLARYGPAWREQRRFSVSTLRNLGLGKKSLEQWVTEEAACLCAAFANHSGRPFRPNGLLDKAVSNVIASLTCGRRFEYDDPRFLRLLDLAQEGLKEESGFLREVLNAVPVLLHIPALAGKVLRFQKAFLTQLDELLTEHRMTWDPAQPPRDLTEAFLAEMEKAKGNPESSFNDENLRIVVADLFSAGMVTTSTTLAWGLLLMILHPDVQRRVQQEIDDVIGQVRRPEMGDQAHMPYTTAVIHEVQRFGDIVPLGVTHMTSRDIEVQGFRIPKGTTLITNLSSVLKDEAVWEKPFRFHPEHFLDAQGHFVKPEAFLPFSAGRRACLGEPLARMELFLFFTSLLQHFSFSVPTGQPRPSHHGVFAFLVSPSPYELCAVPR
Cytochrome P450 2C19, sequence (P33261 whole entry): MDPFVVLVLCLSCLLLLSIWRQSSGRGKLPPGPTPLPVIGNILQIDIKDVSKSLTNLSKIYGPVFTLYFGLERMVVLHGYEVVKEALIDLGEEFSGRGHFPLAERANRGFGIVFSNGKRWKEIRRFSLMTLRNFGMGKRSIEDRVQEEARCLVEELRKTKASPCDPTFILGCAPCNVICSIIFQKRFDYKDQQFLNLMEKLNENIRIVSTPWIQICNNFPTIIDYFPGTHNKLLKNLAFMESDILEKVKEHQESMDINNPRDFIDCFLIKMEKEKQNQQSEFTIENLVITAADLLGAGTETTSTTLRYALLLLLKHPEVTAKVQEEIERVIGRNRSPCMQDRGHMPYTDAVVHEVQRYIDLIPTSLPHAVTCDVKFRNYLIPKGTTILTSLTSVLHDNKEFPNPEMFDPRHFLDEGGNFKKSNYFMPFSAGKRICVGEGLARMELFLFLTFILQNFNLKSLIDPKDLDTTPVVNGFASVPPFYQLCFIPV

Cc1cc(C#N)cc(C)c1Oc1nc(NC2CCN(Cc3ccc(C(N)=O)cc3)CC2)nc2c1COC2
Ratio EC50 [1]: 2.8 | IC50 [2]: 51 nM | Tmax [3]: 1.98 min | half-life [4]: 1.09 h | CC50 [5]: > 250000 nM | clearance [6]: 61.5 mL/min/kg | Ratio EC50 [7]: 0.6 | half-life [8]: 11.1 h | solubility [9]: 32.5 µg/mL (≈ 65.2 µM) | Activity [10]: Non-Toxic | EC50 [11]: 7 nM | Cmax [12]: 400 ng/mL | EC50 [13]: 12700 nM | Drug recovery [14]: 86.3% | Ratio EC50 [15]: 4.4 | EC50 [16]: 2.4 nM | EC50 [17]: 41.5 nM | Tmax [18]: 1.33 h | EC50 [19]: 19 nM | Ratio EC50 [20]: 11.9 | solubility [21]: 6.59 µg/mL (≈ 13.2 µM) | Cmax [22]: 460 ng/mL | EC50 [23]: 0.9 nM | Activity [24]: Non-Toxic | fraction unbound at 5 h, 2 µM [25]: 0.07 | Ratio EC50 [26]: 1.5 | Activity [27]: Non-Toxic | IC50 [28]: > 50000 nM | IC50 [29]: > 50000 nM | EC50 [30]: 1.6 nM | EC50 [31]: 4.4 nM | fraction unbound at 5 h, 2 µM [32]: 0.082 | IC50 [33]: 830 nM | Activity [34]: Non-Toxic | Activity [35]: Non-Toxic | AUC(0-inf) [36]: 543 ng·h/mL | EC50 [37]: 8.4 nM | AUC(0-inf) [38]: 1660 ng·h/mL
